# A selection: hits, their analogues and other compounds. The true share with any hit is near 3.7%.
# KCNQ1 block = inhibitors of human KCNQ1 potassium channel; 310,000 tested, 1.3% active; CHO-K1 KCNQ1, FluxOR thallium flux fluorescence; active compounds read high; B-score at 10 µM; P51787;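 active = compounds whose thallium flux B-score, printed positive for inhibition, exceeds three library SD while starting fluorescence stays within three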;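 also: channel opened by potassium depolarization with thallium stimulus after 20 min compound exposure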
# hERG protect = compounds protecting human hERG from proarrhythmic drug block; Q12809; CHO-hERG, FluxOR thallium flux, dofetilide IC70 present; activation (rescue from dofetilide block), less the hit threshold, % at 10 µM; 310,000 tested, 0.51% active; AID 1511;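 active = activation above the mean of controls blocked by dofetilide plus 5 SD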;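 also: thallium influx through hERG after potassium depolarization seen as dye fluorescence rise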
# KCNK9 block = inhibitors of human KCNK9 two-pore domain potassium channel | Q9NPC2 | HEK293 KCNK9, FluxOR thallium flux fluorescence; active compounds read low | B-score at 10 µM | 310,000 tested, 1.2% active | AID 488922;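 active = ratio B-score over 3 SD below the library mean, with starting fluorescence within 5 SD of its mean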;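 also: negative B-score means less thallium flux so channel inhibition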
# Kir21 inh = inhibitors of mouse Kir2.1 inward-rectifier potassium channel; HEK293-Kir2.1, FluxOR thallium flux fluorescence; active compounds read low; B-score at 10 µM; 310,000 tested, 0.85% active;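 active = fluorescence ratio B-score at or below minus 3 SD of library scores, with starting-brightness B-score within 2 SD, cut at about -4.2 in these data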;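 also: channel flux triggered by added potassium and thallium sulfate stimulus; B-score of peak minus minimum fluorescence over baseline after thallium stimulus; more negative B-score means stronger Kir2.1 block with less thallium influx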
# Target sequence (P35561 whole entry, looked up): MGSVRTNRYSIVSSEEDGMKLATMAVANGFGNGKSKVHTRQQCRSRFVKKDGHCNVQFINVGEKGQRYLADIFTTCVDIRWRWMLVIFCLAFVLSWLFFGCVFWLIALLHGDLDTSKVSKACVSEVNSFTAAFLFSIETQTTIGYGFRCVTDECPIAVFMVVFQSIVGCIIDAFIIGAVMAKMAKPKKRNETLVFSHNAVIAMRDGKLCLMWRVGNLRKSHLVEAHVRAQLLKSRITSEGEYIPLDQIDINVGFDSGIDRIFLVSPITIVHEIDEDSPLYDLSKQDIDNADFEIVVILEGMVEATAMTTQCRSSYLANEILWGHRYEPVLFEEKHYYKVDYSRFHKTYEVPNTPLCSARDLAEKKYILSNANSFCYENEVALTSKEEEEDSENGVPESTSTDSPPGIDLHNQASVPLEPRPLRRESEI
# KCNQ1 act = human KCNQ1 channel potentiation or activation. P51787. CHO-K1 KCNQ1, thallium flux FluxOR fluorescence; active compounds read high. B-score at 10 µM. 310,000 tested, 0.35% active. AID 2648;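 active = fluorescence ratio B-score, a plate-corrected score, at least three library SD, with initial intensity B-score within 5 SD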
#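 Assay system: CHO-K1 cells stably expressing KCNQ1; Medium: assay buffer with matched DMSO; Also added: K+/Tl+ depolarizing stimulus; Dosing: single dose; Timing: dye 90 min, compound 20 min, room temperature; Measured by: kinetic FluxOR thallium fluorescence, 10-s 1-Hz baseline, 110-s post-stimulus read; Read-out: peak-minus-minimum fluorescence over initial fluorescence, negative-control normalized, B-scored.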
# KCNK3 inh = human KCNK3 channel inhibition, primary screen; O14649; CHO-KCNK3 thallium flux, FluxOR fluorescence; active compounds read low; B-score at 10 µM; 340,000 tested, 0.84% active; AID 602410;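 active = B-score under library mean minus 4 SD, starting fluorescence ratio at most library mean plus 5 SD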;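 also: more negative B-score means stronger inhibition of thallium flux through KCNK3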
# * hit, by the source's call; i = inactive; x = not tested or not shown.
SMILES,KCNQ1 block,hERG protect,KCNK9 block,Kir21 inh,KCNQ1 act,KCNK3 inh
N#CC1C=Cc2c(ccc3ccccc23)N1C(=O)c1ccccc1 (stereo unspecified),x,x,x,x,x,i
S=C(N/N=C/c1ccccc1Cl)Nc1cccc(Cl)c1Cl,i,9.8*,i,-0.68,12*,i
CSc1nnc(N2C(=O)C(O)=C(C(=O)c3ccco3)C2c2cccc(Cl)c2)s1 (stereo unspecified),9*,-21,i,-3.5,i,i
Cc1cccc2sc(N(CCCN(C)C)C(=O)c3sc4ccccc4c3Cl)nc12,x,x,x,x,x,i
Cc1c(N=Cc2cc(Br)cc(Br)c2O)cccc1C(=O)O,i,-25,i,2.5,10*,i
C=CCN1C=C/C(=C\C=C(C#N)C#N)c2ccccc21,i,-8,i,0.33,i,i
OC(c1ccccc1)(C1CCCCC1)C(CN1CCOCC1)c1ccccc1 (stereo unspecified),6*,-13,i,0.67,i,i
O=C(Nc1cccc(OCC(=O)N2CCOCC2)c1)c1cccc([N+](=O)[O-])c1,i,-11,i,-2.6,i,i
CC(C)c1cccc(C(C)C)c1NC(=O)COC(=O)C1=COCCO1,i,-5,i,0.89,i,i
COc1ccc(CN2C(=O)c3ccccc3C(/C=N/OCc3ccc(Cl)cc3)C2=O)cc1 (stereo unspecified),7*,-13,i,-0.49,i,i
CCCCCCOC(=O)C(C#N)c1nc2ccccc2nc1N1CCN(CC)CC1 (stereo unspecified),7*,-28,i,1.2,i,i
CCN(CC)C(=O)COc1ccc2oc(C)c(C(=O)OC(C)C)c2c1,i,-19,i,-4.2*,i,i
COc1ccc2[nH]c3c(=O)n4c(nc3c2c1)SCCC4,i,4,i,-0.64,i,i
Cc1cc(C)c(S(=O)(=O)c2ccccc2)c(OC(=O)c2c(F)cccc2F)n1,i,-6,i,-3.2,i,i
COc1cccc2sc(Nc3nc(-c4ccccn4)cs3)nc12,i,24*,-6.9*,-0.65,33*,i
COc1cccc(NC(=O)C2C3C=CC(C3)C2C(=O)O)c1 (stereo unspecified),i,7.4*,i,0.95,i,i
Cc1ccc(C)c(Oc2cc(NC(=O)CCCn3nc(C)c([N+](=O)[O-])c3C)cc([N+](=O)[O-])c2)c1,i,-1,-7.7*,0.8,i,i
O=C1c2cccc3c([N+](=O)[O-])ccc(c23)C(=O)N1O,8*,-23,i,-3.4,i,i
CN(c1cccc(NC(=O)CN(c2cccc(Cl)c2)S(=O)(=O)c2ccc(Cl)cc2)c1)S(C)(=O)=O,i,-3,-7.3*,-1.7,i,i
Clc1ccc(Nc2ccc(Cl)nn2)cc1,i,5.9*,i,0.7,i,i
Oc1ccc2ccccc2c1-c1sc(Nc2ccccc2)n[n+]1-c1ccc(F)cc1,9*,-22,i,-0.32,i,i
O=C(O)c1ccccc1C(=O)c1ccc2oc(=O)[nH]c2c1,x,x,x,x,x,i
OC(CNC1CCCC1)COc1ccccc1Br (stereo unspecified),i,-3,i,-0.01,i,i
CCOC(=O)c1cc([N+](=O)[O-])cc([N+](=O)[O-])c1Sc1ncnc2nc[nH]c12,x,x,x,x,x,i
Nc1ccc(S(=O)(=O)NC2(C(F)(F)F)NC(=O)N(c3ccccc3F)C2=O)cc1 (stereo unspecified),i,-5,i,-1.7,i,i
SMILES,KCNQ1 block,hERG protect,KCNK9 block,Kir21 inh,KCNQ1 act,KCNK3 inh
CC1Cc2ccccc2N1S(=O)(=O)c1cccc(C(=O)NCCCO)c1 (stereo unspecified),i,-4,i,0.47,i,i
COc1ccc(/C=C/C(=O)Nc2ccccc2C(=O)O)cc1,i,32*,i,0.28,i,i
O=C(c1cc(F)ccc1F)C1CCCN(C(=O)c2cccs2)C1 (stereo unspecified),i,-3,i,-1.4,i,i
Cc1cccc(N=Nc2ccc(O)c3ncccc23)c1,i,2,i,-0.91,10*,i
Cc1ccc(C(=O)C[n+]2ccc3ccccc3c2)cc1,i,-5,i,-0.83,i,i
CCc1nnc(NC(=O)c2oc3ccccc3c2COC(C)C)s1,x,x,x,x,x,i
O=[N+]([O-])c1ccc(CP(=O)(c2ccccc2)c2ccccc2)cc1,i,-6,i,-0.01,i,i
Cc1nc2ccccc2nc1N1CCCCC1,x,x,x,x,x,i
COc1ccc(N(C(=O)c2snc(C(N)=O)c2N)C(C(=O)NC2CCCCC2)c2ccc(C)o2)c(OC)c1 (stereo unspecified),6*,-9,i,0.75,i,i
CCOC(=O)c1c(-c2ccc(C)o2)csc1NC(=S)NC(=O)N(C)C,i,14*,i,-0.04,39*,i
CC(=O)Nc1ccc(SCC(=O)Nc2ccccc2N2CCOCC2)cc1,x,x,x,x,x,i
CCCCNC(=O)Nc1ccccc1CC,i,1,i,-0.17,i,i
Cn1c2ccccc2c(=O)c2cc(C#Cc3cccc(N)c3)ccc21,x,x,x,x,x,i
NC(=S)N=Nc1c(O)n(CCCl)c2ccccc12,i,-5,i,-0.56,i,i
COC(=O)c1ccccc1Oc1nc(Cl)cc(OC)n1,i,-5,i,0.98,i,i
COc1ccccc1NC(=O)C(C)Sc1nc(-c2ccccc2)cn1N (stereo unspecified),x,x,x,x,x,i
COc1cc(/C=C(\C#N)c2nc3ccccc3s2)cc([N+](=O)[O-])c1O,6*,-17,i,-0.51,i,i
Cc1cc(-n2c(C)cc(C(=O)CSc3ncnc4ccccc34)c2C)no1,6*,-19,i,0.84,i,i
C=CCn1c(O)c(N=NC(=O)OCC)c2ccccc21,i,-7,i,-0.01,i,i
Cc1sc(NC(=O)c2ccccc2)c(C(c2ccc(Cl)cc2)N2CCN(CCO)CC2)c1C (stereo unspecified),i,-2,i,-0.73,i,i
CCOC(=O)/C(C)=N/NC(=O)c1cccc([N+](=O)[O-])c1,i,12*,i,-0.76,i,i
CN(C1CCCCC1)S(=O)(=O)c1cccc2nsnc12,i,-4,i,-5.1*,i,i
Cc1ccc(S(=O)(=O)/N=C2/NC(=O)/C(=C/c3cc([N+](=O)[O-])ccc3O)S2)cc1,i,-10,i,-1.7,i,i

# Screens: PubChem BioAssay, Johns Hopkins Ion Channel Center
